Rows were chosen to be rich in hits. Some 9.3% of all compounds tested hit in one or more screens of this group.
PostGolgi yeast = phenotypic screen on post-Golgi transport, primary screen | post-Golgi transport phenotypic cell assay | inhibition, % at 10 µM | actives 0.9% (n = 98,000);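 further: yeast cells grown in 1536-well plates; yeast grown about 18 h at 30C before absorbance read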
E coli WT exp = growth inhibitors of wild-type E. coli, primary screen, strain BW25113, expanded library, OD600. OD600 absorbance. growth inhibition, % at 100 µM. actives 0.15% (n = 98,000);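 active means growth inhibition above about 50% at one test dose, limit read from the data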;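 further: growth measured after 20 h incubation at 37 °C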
D1 allo mod = D1 CRE-luciferase signal change, two-sided – cell-based, HEK293 D1, dopamine EC30, D1 allosteric modulator project, primary screen. dopamine EC30 potentiation; actives deviate in either direction. B-score at 10 µM. actives 5.9% (n = 58,000). AID 641, 2007;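 active means luminescence count or its row- and column-corrected plate score outside the 99.7% band of the plate's sample wells, on either side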
Target sequence (P21728 whole entry, looked up): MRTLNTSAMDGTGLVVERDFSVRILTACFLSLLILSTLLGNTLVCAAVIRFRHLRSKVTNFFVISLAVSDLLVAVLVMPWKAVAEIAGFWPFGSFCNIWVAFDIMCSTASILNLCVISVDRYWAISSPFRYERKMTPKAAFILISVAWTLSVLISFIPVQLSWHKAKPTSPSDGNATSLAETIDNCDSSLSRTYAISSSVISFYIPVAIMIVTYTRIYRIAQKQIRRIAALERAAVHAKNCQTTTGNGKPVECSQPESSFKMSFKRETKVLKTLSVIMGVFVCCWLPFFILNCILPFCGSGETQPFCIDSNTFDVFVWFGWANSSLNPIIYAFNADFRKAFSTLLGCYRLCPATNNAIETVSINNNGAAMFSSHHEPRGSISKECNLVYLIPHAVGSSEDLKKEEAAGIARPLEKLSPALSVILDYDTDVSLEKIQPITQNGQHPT
Ecoli tolC = growth inhibitors of E. coli tolC mutant, primary screen, strain BW25113 ΔtolC::kan, 384-well; OD615; growth inhibition, % at 10 µM (by protocol); actives 2.2% (n = 65,000); AID 573, 2007;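 active means growth inhibition at or above a cutoff equal to the mean over every tested compound plus 3 SD, cut at about 60% in these data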;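 further: growth measured after 20 h incubation at 37 °C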
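Signal: optical density read at 615 nm; Assay system: E. coli ΔtolC::kan strain BW25113; Times: 20 h incubation with compound, 37 °C; Dosing: 10 µM final, single dose.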
PostGolgi ctrl = growth inhibition of yeast control strain, primary screen, counter-screen for post-Golgi transport modulator project | inhibition, % at 10 µM | actives 5% (n = 98,000) | efflux-deficient yeast background strain, growth absorbance A615, 16 h
DAT uptake mod = changed hDAT dopamine uptake under cocaine IC80, either direction, primary screen, cocaine antagonist project, cell-based, LLC-PK1 hDAT, [14C]-dopamine uptake, MLSMR | Sodium-dependent dopamine transporter (Homo sapiens), Q01959 | LLC-PK1 hDAT cells, [14C]-dopamine uptake with cocaine IC80; actives deviate in either direction | B-score at 10 µM | actives 1.3% (n = 110,000) | AID 449768, 2010;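 active means Z score or B-score, a plate-position-corrected score, falls beyond the plate's 99.7% confidence bounds, in either direction; inactive means both scores lie inside the 99.7% bounds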;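 further: scored against the spread of the other compound wells on the same plate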
An asterisk follows results filed as active; . = no result shown. Unless noted, no stated cut-off is given here; in the data, active means inhibition above about 30%; inactive means the rest.

SMILES	PostGolgi yeast	E coli WT exp	D1 allo mod	Ecoli tolC	PostGolgi ctrl	DAT uptake mod
c1ccc(-c2cn3nc(-c4ccccc4)sc3n2)cc1	.	.	-8.22*	-13.4	.	.
COC(=O)CNC(=O)CSc1nc(N)cc(=O)[nH]1	7.3	3.0	.	.	30.6*	-0.0691
COc1ccccc1C(=O)NCCc1nc2ccccc2[nH]1	-1.7	10.0	-0.787	-14.8	-5.5	-0.24
O=C(NCCCn1ccnc1)C(Cc1ccccc1)N1C(=O)c2ccccc2C1=O (stereo not drawn)	21.6	4.0	.	9.5	4.4	0.585
CCCCCc1c2c(cc(O)c1C(=O)O)OC(=O)c1c(cc(OC)cc1C(=O)CCCC)O2	.	.	.	.	.	5.3*
CC(C)C[C@H](NC(=O)c1nc[nH]c1C(=O)N1CCN(c2ccccc2)CC1)C(=O)OCc1ccccc1	.	.	.	.	.	0.382
Cc1ccc(CSc2nc3c(c(=O)[nH]c(=O)n3C)n2CCC(C)C)cc1	1.8	-6.0	4.04	23.3	40.7*	-0.333
O=C(Nc1ccc(OCC(F)(F)C(F)F)c(C(F)(F)F)c1)c1ccccc1O	25.0	-2.0	.	.	85.2*	-0.62
C=CCNc1nc(N2CCCC2)nc2ccccc12	1.1	17.0	-4.5*	33.2	6.1	.
Cc1ccc(-n2c(C)cc(C(=S)N3CCOCC3)c2C)cc1C	6.8	3.0	.	.	0.3	-0.138
COc1ccc(C(=O)Nc2ccc(Cl)cc2C(=O)NCc2ccco2)cc1	.	.	.	.	.	-0.546
Clc1ccc(Cl)c(-c2nn3c(COc4ccccc4)nnc3s2)c1	-1.7	-1.0	2.84	96.2*	-2.2	-0.576
O=C(COc1cccc(OC(F)F)c1)Nc1ccc(SC(F)F)cc1	-11.6	5.0	0.149	70.0*	30.8*	-0.619
COc1cc(C2C(C(C)=O)=C(O)C(=O)N2CCc2ccc(OC)c(OC)c2)ccc1O (stereo not drawn)	17.9	1.0	-0.339	-27.5	6.5	-0.125
CCc1ccc(-n2nnnc2SCC(=O)NNC(=O)c2ccco2)cc1	-0.8	2.0	.	.	-1.3	-0.0243
Cc1noc(C)c1CSCC(=O)OCc1nc2ccccc2c(=O)n1CC#N	1.9	4.0	-0.478	-8.6	3.7	0.344
CCN1CCN(Cc2ccc(NC(=O)c3ccc(C)c(NC(=O)c4ccno4)c3)cc2C(F)(F)F)CC1	.	.	.	.	.	-0.0163
COc1ccc(-n2cnnc2SCc2csc(-c3ccccc3)n2)cc1	-2.4	11.0	0.299	12.1	2.8	1.29
CC(=O)c1c(C)[nH]c(C(=O)NCCc2cccc(C)c2)c1C	-4.8	4.0	-2.75*	36.4	13.3	0.13
Nc1c(C(=O)NCc2ccc(F)cc2)c2nc3ccccc3nc2n1CCCN1CCOCC1	100.9*	10.0	.	.	73.2*	-0.329
CCn1c(N)c(C(=O)NCC2CCCO2)sc1=S (stereo not drawn)	4.2	-2.0	1.73	-9.0	9.6	-0.489
C=CCn1c(=N)n(CC(O)COc2ccccc2OC)c2ccccc21 (stereo not drawn)	-16.7	11.0	-5.36*	-7.3	3.8	-0.108
COc1cccc(N(C(=O)CNC(=O)c2ccco2)C(C(=O)NC2CCCCC2)c2ccncc2)c1 (stereo not drawn)	3.5	0.0	.	-11.3	37.9*	0.395
Cc1nn2c(-c3cccc(NC(=O)CSc4nc5ccccc5o4)c3)nnc2c2ccccc12	1.7	-8.0	0.0352	27.6	13.8	-0.00982
COC(=O)Cc1cc(=O)[nH]c(/N=C(\N)Nc2ccc(C)cc2C)n1	24.2	-2.0	-5.21*	-8.2	17.4	-0.583
Cn1c(CC(=O)Nc2ccc(Cl)c(Cl)c2)nnc1SCC(=O)N1CCN(c2ccccc2)CC1	3.4	-5.0	.	.	35.7*	1.06
Fc1cccc(-c2cc3nc4c(c(N5CCOCC5)n3n2)CCCC4)c1	15.5	-7.0	.	100.0*	70.3*	2.34
CCOc1ccccc1-n1c(SCC(=O)NC(C)CC)nnc1-c1ccoc1C (stereo not drawn)	9.6	-6.0	-0.624	-13.2	-1.3	0.0181
Cc1ccc(NC(=O)CN(C)S(=O)(=O)c2cccc3nsnc23)cc1	4.1	6.0	-5.36*	-13.5	7.7	-1.36
CCOC(=O)n1c(=O)n(Cc2ccccc2)c2ccccc21	12.5	3.0	.	.	11.8	-0.0685
